The text below walks through data of ChEMBL document CHEMBL2331318, “Azide-alkyne cycloaddition en route to 1H-1,2,3-triazole-tethered 7-chloroquinoline-isatin chimeras: synthesis and antimalarial evaluation” (Eur J Med Chem, 2013).

By IC50 is commonly meant the concentration that inhibits the measured activity by half.

A value given as a limit tells only on which side of the number the result lay.

The experiment has as its system Plasmodium falciparum. In words: In vitro antimalarial activity against ring stage of chloroquine-resistant Plasmodium falciparum W2 cultured in medium containing 10% human serum assessed as inhibition of parasite growth after 48 hrs by YOYO-1 dye based flow cytometry. Format: functional, organism-based. To be noted: W2, 48 h. The essentials: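 Ring-stage microwell cultures were exposed to a range of compound concentrations for 48 h, with 0.1% DMSO maximum and in the no-inhibitor controls. Cells were fixed in 1% formaldehyde/PBS pH 7.4 for 48 h at room temperature, then stained with 1 nM YOYO-1 in 0.1% Triton X-100/PBS. Parasitemia was counted by flow cytometry, and IC50 obtained by nonlinear regression of % control parasitemia from duplicate experiments.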
For orientation: A flow cytometer gives signals particle by particle.
On to `O=C1C(=O)N(Cc2cnnn2CCNc2ccnc3cc(Cl)ccc23)c2ccccc21`, for which the half-maximal inhibitory concentration (IC50) came to 3.07 µM. `O=C1C(=O)N(Cc2cnnn2CCNc2ccnc3cc(Cl)ccc23)c2ccc(F)cc21`: the IC50 was found to be 2.3 µM.

On to `O=C1C(=O)N(Cc2cnnn2CCNc2ccnc3cc(Cl)ccc23)c2ccc(Cl)cc21`, for which the IC50 came out at 1.37 µM. Regarding `O=C1C(=O)N(Cc2cnnn2CCNc2ccnc3cc(Cl)ccc23)c2ccc(Br)cc21`, the IC50 was 1.73 µM.

Turning to `Cc1ccc2c(c1)C(=O)C(=O)N2Cc1cnnn1CCNc1ccnc2cc(Cl)ccc12`, the concentration for half-maximal inhibition (IC50) is 1.63 µM. For the compound `O=C1C(=O)N(Cc2cnnn2CCCNc2ccnc3cc(Cl)ccc23)c2ccccc21`, the IC50 was 3.85 µM. For the compound `O=C1C(=O)N(Cc2cnnn2CCCNc2ccnc3cc(Cl)ccc23)c2ccc(F)cc21`, the concentration for half-maximal inhibition (IC50) came to 1.35 µM. In the case of `O=C1C(=O)N(Cc2cnnn2CCCNc2ccnc3cc(Cl)ccc23)c2ccc(Cl)cc21`, the half-inhibitory concentration (IC50) was 1.21 µM. For `O=C1C(=O)N(Cc2cnnn2CCCNc2ccnc3cc(Cl)ccc23)c2ccc(Br)cc21`, the 50% inhibitory concentration (IC50) was found to be 1.66 µM. Turning to `Cc1ccc2c(c1)C(=O)C(=O)N2Cc1cnnn1CCCNc1ccnc2cc(Cl)ccc12`, the 50% inhibitory concentration (IC50) stood at 1.3 µM. To `O=C1C(=O)N(Cc2cnnn2-c2ccnc3cc(Cl)ccc23)c2ccccc21` belongs greater than 5 µM; to `O=C1C(=O)N(Cc2cnnn2-c2ccnc3cc(Cl)ccc23)c2ccc(F)cc21`, greater than 5 µM. Then `O=C1C(=O)N(Cc2cnnn2-c2ccnc3cc(Cl)ccc23)c2ccc(Cl)cc21`, with greater than 5 µM.

Consider `O=C1C(=O)N(Cc2cnnn2-c2ccnc3cc(Cl)ccc23)c2ccc(Br)cc21`, for which the IC50 is greater than 5 µM. Consider `Cc1ccc2c(c1)C(=O)C(=O)N2Cc1cnnn1-c1ccnc2cc(Cl)ccc12`, for which the IC50 was greater than 5 µM.
